Results as given in ChEMBL document CHEMBL1671644, “Inhibition of human immunodeficiency virus type 1 infection by the candidate microbicide dapivirine, a nonnucleoside reverse transcriptase inhibitor” (Antimicrob Agents Chemother, 2009).
Calls of active or inactive are those of the source. No cut-off for these calls is given here.

Tests used:
[1] = tested on: Human immunodeficiency virus 1; test: Antiviral activity against HIV-1 Bal infected in 24 hrs 100 to 1000 nM compound pretreated human ectocervical explant tissue assessed as prolonged inhibition of viral infection post compound removal measured after 4 days post compound removal; type: functional
In short: (§1)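 Ectocervical explants were exposed to drug (0.01–10 µM) for 2 or 24 h at 37°C and washed. They received HIV-1BaL (2 h) on day 0, 2, 4 or 6 after drug removal, with no drug present. Read-outs at 10 days post-exposure: explant p24 ELISA, tissue proviral DNA by qPCR, and p24 in migratory cell–PM-1 cocultures. Three donors (2 h) or two donors (24 h), triplicate.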

[2] = tested on: Human immunodeficiency virus 1; test: Antiviral activity against HIV-1 Bal infected in human TZM-bl cells after 24 hrs by luciferase reporter gene assay in presence of 12.5% cervical mucus; type: functional, organism-based; conditions: Human immunodeficiency virus 1, Bal
In short: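 TZM-bl cells (5 x 10^4/well), cultured overnight, pretreated first with cervical mucus simulant (12.5% final) and then drug (1 h), then infected with HIV-1 BaL (200 TCID50/ml). After 24 h, cells lysed and luciferase read. IC50 versus drug-free control by nonlinear regression; effect of mucus tested by ANOVA with Bonferroni and t tests.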

[3] = tested on: Human immunodeficiency virus 1; test: Antiviral activity against HIV-1 Bal infected in 24 hrs 100 to 1000 nM compound pretreated human ectocervical explant tissue assessed as prolonged inhibition of viral infection post compound removal measured after 2 days post compound removal; type: functional; in short: as §1
[4] = Toxicity against human Ectocervical tissue explants at 0.0001 to 100 uM after 24 hrs by MTT assay
In short: (§2)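 Uninfected ectocervical explants were exposed to drug for 2 or 24 h. Viability was measured by MTT reduction per milligram of tissue relative to unexposed explants, either immediately or after overnight culture. Three or four donors, triplicate.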

[5] = tested on: Human immunodeficiency virus 1; test: Antiviral activity against HIV-1 subtype D V022819 infected in human MT4 cells assessed as inhibition of viral replication relative to HIV-1 3B; type: functional
In short: (§3)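 MT-4 cells (3 x 10^4/well) infected with site-directed mutants or recombinant clinical isolates (200 TCID50/well) with drug, cultured 3 to 5 days. Viability read by MTT colorimetric antivirogram assay. IC50 by nonlinear regression; fold change = IC50 for the test isolate / IC50 for wild-type HIV-1 IIIB tested in parallel (mean or median).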

[6] = Cytotoxicity against human MT4 cells after 24 hrs by MTT assay; type: cell-based
[7] = tested on: Human immunodeficiency virus 1; test: Antiviral activity against HIV-1 Bal infected in human PM1 cells assessed as inhibition of transmission of virus to premissive T cells; type: functional, organism-based; conditions: Human immunodeficiency virus 1, Bal
In short: (§4)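 Explants were pretreated with drug for 1 h, then exposed to HIV-1BaL for 2 h with drug present and washed. Cells that migrated out overnight were washed and cocultured with PM-1 cells (4 x 10^4/well) for about 10 days. Transfer was read as p24 by ELISA in coculture supernatant (detection limit 300 pg/ml). Two donors, triplicate.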

[8] = tested on: Human immunodeficiency virus 1; test: Antiviral activity against HIV-1 Bal infected in human cervical tissue explants assessed as inhibition of dissemination of virus via migratory cells after 2 hrs; type: functional, organism-based; in short: as §4
[9] = tested on: Human immunodeficiency virus 1; test: Antiviral activity against HIV-1 SM051 harboring NNTRI 100I and 103N mutant infected in human MT4 cells assessed as inhibition of viral replication relative to HIV-1 3B; type: functional; in short: as §3
[10] = Toxicity against human cervical tissue explants at 1 mM after 24 hrs by MTT assay; conditions: 1000 µM; in short: as §2
[11] = tested on: Human immunodeficiency virus 1; test: Antiviral activity against HIV-1 subtype B V022812 harboring NNRTI V179I mutant infected in human MT4 cells assessed as inhibition of viral replication relative to HIV-1 3B; type: functional; in short: as §3
[12] = tested on: Human immunodeficiency virus 1; test: Antiviral activity against HIV-1 SF162 infected in hu-SCID mouse assessed as protection from viral infection at 22.5 uM; type: functional; conditions: Human immunodeficiency virus 1, SF162 ISOLATE
[13] = Selectivity index, ratio of CC50 for human MT-4 cells to IC50 for HIV-1 3B; type: functional, MT4
[14] = tested on: Human immunodeficiency virus 1; test: Antiviral activity against HIV-1 subtype CRF01_AE V029525 infected in human MT4 cells assessed as inhibition of viral replication relative to HIV-1 3B; type: functional
In short: (§5)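 Recombinant clinical HIV-1 isolates (200 TCID50/well) were tested in MT-4 cells (3 x 10^4/well) over 3–5 days, with an MTT viability read-out. IC50 was fitted by nonlinear regression. Fold change is the isolate IC50 divided by the HIV-1IIIB IC50, tested in parallel.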

[15] = tested on: Human immunodeficiency virus 1; test: Antiviral activity against HIV-1 3B infected in human MT4 cells after 3 to 5 days by MTT assay; conditions: Human immunodeficiency virus 1, 3B, MT4, 72 to 120 h
[16] = tested on: Human immunodeficiency virus 1; test: Antiviral activity against HIV-1 subtype B V022807 infected in human MT4 cells assessed as inhibition of viral replication relative to HIV-1 3B; type: functional; in short: as §5
[17] = tested on: Human immunodeficiency virus 1; test: Antiviral activity against HIV-1 SM026 harboring NNTRI 103N and 181C mutant infected in human MT4 cells assessed as inhibition of viral replication relative to HIV-1 3B; type: functional; in short: as §3
[18] = tested on: Human immunodeficiency virus 1; test: Antiviral activity against HIV-1 Bal infected in human TZM-bl cells after 24 hrs by luciferase reporter gene assay; type: functional, organism-based; conditions: Human immunodeficiency virus 1, Bal
In short: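 TZM-bl cells (5 x 10^4/well), cultured overnight, pretreated with drug 1 h, then infected with HIV-1 BaL (200 TCID50/ml). After 24 h, cells washed and lysed and luciferase read. Drug-treated wells compared with untreated controls; IC50 (infection at 50% of drug-free control) by nonlinear regression.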

[19] = tested on: Human immunodeficiency virus 1; test: Antiviral activity against HIV-1 Bal infected in 24 hrs 10 nM compound pretreated human ectocervical explant tissue assessed as prolonged inhibition of viral infection post compound removal; type: functional; in short: as §1
[20] = tested on: Human immunodeficiency virus 1; test: Antiviral activity against HIV-1 3B infected in human TZM-bl cells after 24 hrs by luciferase reporter assay; conditions: Human immunodeficiency virus 1, 3B
[21] = tested on: Human immunodeficiency virus 1; test: Antiviral activity against HIV-1 subtype C V022829 infected in human MT4 cells assessed as inhibition of viral replication relative to HIV-1 3B; type: functional; in short: as §3
[22] = tested on: Human immunodeficiency virus 1; test: Antiviral activity against HIV-1 RF infected in human PM1 cells after 7 days by RT assay; type: functional, organism-based; conditions: Human immunodeficiency virus 1, RF, PM1, 168 h
In short: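 PM-1 cells (4 x 10^4/well) were infected with HIV-1BaL or HIV-1RF (200 TCID50/ml) and cultured 7 days with drug. Replication was measured as reverse transcriptase in supernatant versus untreated wells. IC50 was obtained by nonlinear regression.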

[23] = tested on: Human immunodeficiency virus 1; test: Antiviral activity against HIV-1 Bal infected in human PM1 cells assessed as inhibition of transmission of virus to premissive T cells at 10 uM; type: functional; conditions: Human immunodeficiency virus 1, Bal; in short: as §4
[24] = tested on: Human immunodeficiency virus 1; test: Antiviral activity against HIV-1 subtype H V022828 harboring NNRTI K101Q and V179I mutant infected in human MT4 cells assessed as inhibition of viral replication relative to HIV-1 3B; type: functional; in short: as §3
[25] = tested on: Human immunodeficiency virus 1; test: Antiviral activity against HIV-1 subtype CRF02_AG V022826 infected in human MT4 cells assessed as inhibition of viral replication relative to HIV-1 3B; type: functional; in short: as §3

With `Cc1cc(C)c(Nc2ccnc(Nc3ccc(C#N)cc3)n2)c(C)c1` [DAPIVIRINE] the “inhibition (INH)” value [1] was 90%, the IC50 [2] was 8.32 nM and the IC90 [2] was 41.6 nM. For the same molecule, the “inhibition (INH)” value [3] was 90%, the Activity [4] was “Non-toxic” and the “Ratio IC50” value [5] was 1.5. The CC50 at 24 h [6] was 2150 nM, the IC50 [7] was 0.1 nM and the inhibition [8] was “Active”. The “Ratio IC50” value [9] was 2389, the Activity [10] was “Non-toxic” and the “Ratio IC50” value [11] was 2. The inhibition in vivo at 22.5 µM [12] was 78.6%, the “Selectivity Index” value [13] was 2389 and the “Ratio IC50” value [14] was 2.6. For the same molecule, the IC50 [15] was 0.9 nM, the “Ratio IC50” value [16] was 1.1 and the “Ratio IC50” value [17] was 63. The IC50 [18] was 1.46 nM, the IC90 [18] was 10.2 nM and the “inhibition (INH)” value [19] was 90%. The IC50 [20] was 1 nM, the “Ratio IC50” value [21] was 1 and the IC50 [22] was 2.4 nM. The inhibition at 10 µM [23] was over 90%, the “Ratio IC50” value [24] was 1.5 and the “Ratio IC50” value [25] was 1.
